Reference: ChEMBL document CHEMBL2203263, “Discovery of a 4-Azetidinyl-1-thiazoyl-cyclohexane CCR2 Antagonist as a Development Candidate” (ACS Med Chem Lett, 2012)

Tests used:
[1] = test system: Cavia porcellus; experiment: Cardiotoxicity in anesthetized-Hartley guinea pig assessed as prolongation of corrected QT interval up to cumulative dose of 10 mg/kg, iv by electrocardiographic analysis; format: toxicity, organism-based; design: dose 10 mg/kg, route intravenous; settings: in vivo
How it was run: (§1)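 Anesthetized guinea pigs received cumulative i.v. doses of 0.1, 0.3, 1, 3 and 10 mg/kg, each as a 5 min infusion at 0, 20, 40, 60 and 80 min. QTc was recorded at each time point as percent change from each animal's baseline. Mean ± SEM, n = 3.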

[2] = test system: Cavia porcellus; experiment: Cardiotoxicity in iv dosed anesthetized-Hartley guinea pig assessed as prolongation of corrected QT interval by electrocardiographic analysis; format: toxicity, organism-based; settings: in vivo; how it was run: as §1
[3] = biological target: Voltage-gated inwardly rectifying potassium channel KCNH2 (Homo sapiens, UniProt Q12809); experiment: Displacement of [3H]-astemizole from human ERG expressed in HEK293 cells after 1 hr by scintillation counting analysis; format: cell-based
[4] = biological target: hERG (KCNH2) (Homo sapiens, UniProt Q12809); experiment: Inhibition of human ERG expressed in HEK-293 cells assessed as K+-selective outward current at 3 uM at -80 mV holding potential after 5 mins by voltage patch-clamp method; format: cell-based, HEK293; settings: HEK-293 cells expressing human ERG
Sequence of hERG (KCNH2) (Q12809 whole entry): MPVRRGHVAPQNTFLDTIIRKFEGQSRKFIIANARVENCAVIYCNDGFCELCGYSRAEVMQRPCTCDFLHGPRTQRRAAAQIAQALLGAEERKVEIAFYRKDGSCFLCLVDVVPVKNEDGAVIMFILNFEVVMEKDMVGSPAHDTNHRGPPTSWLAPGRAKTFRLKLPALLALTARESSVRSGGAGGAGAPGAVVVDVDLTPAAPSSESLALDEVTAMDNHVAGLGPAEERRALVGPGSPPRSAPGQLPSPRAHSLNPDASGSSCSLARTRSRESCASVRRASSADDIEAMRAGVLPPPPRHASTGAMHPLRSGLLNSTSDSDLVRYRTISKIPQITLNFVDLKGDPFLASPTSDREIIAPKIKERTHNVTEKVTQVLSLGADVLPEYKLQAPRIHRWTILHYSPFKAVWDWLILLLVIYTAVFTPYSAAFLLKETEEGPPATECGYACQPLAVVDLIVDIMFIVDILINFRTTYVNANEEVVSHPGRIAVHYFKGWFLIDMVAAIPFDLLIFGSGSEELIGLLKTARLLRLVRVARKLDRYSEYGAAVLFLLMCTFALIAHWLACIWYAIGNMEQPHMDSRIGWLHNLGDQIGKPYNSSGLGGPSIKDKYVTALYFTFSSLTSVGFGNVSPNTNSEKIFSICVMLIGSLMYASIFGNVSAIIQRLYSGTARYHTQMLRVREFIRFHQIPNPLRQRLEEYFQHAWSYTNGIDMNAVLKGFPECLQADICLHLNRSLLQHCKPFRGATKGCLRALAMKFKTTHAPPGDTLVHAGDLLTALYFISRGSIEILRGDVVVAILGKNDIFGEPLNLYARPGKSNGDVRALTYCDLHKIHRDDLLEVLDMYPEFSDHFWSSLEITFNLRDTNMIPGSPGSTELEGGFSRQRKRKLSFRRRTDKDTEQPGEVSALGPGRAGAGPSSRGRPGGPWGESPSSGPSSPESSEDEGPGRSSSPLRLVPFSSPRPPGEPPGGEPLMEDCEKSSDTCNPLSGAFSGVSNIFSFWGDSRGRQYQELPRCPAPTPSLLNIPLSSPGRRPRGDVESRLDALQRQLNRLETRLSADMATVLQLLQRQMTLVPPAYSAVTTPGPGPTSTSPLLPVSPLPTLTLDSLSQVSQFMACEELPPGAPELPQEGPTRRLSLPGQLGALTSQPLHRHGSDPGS

Sequence of Voltage-gated inwardly rectifying potassium channel KCNH2 (Q12809 whole entry): as above

SMILES	Activity [1] [%]	Activity [2]	IC50 [3] [µM]	inhibition at 5 min, 3 µM [4] [%]
Cc1ccc([C@]2(O)CC[C@H](N3CC(NC(=O)CNC(=O)c4cccc(C(F)(F)F)c4)C3)CC2)cn1	13	Dose-dependent effect	–	–
COc1ccc([C@]2(O)CC[C@H](N3CC(NC(=O)CNC(=O)c4cccc(C(F)(F)F)c4)C3)CC2)cn1	6	Dose-dependent effect	–	–
COc1ccc([C@]2(O)CC[C@H](N3CC(NC(=O)CNC(=O)c4cccc(C(F)(F)F)c4)C3)CC2)nc1	–	–	25	30
Cc1cnc([C@]2(O)CC[C@H](N3CC(NC(=O)CNC(=O)c4cccc(C(F)(F)F)c4)C3)CC2)s1	15	–	–	–
